Assay results reported in ChEMBL document CHEMBL1914356, “Maslinic acid derivatives induce significant apoptosis in b16f10 murine melanoma cells” (2011).
The source made the active and inactive calls. The calls are words filed in the database; no cut-off is given here.

Columns and labels:
B16-F10 [1] = test: Induction of apoptosis in mouse B16F10 cells assessed as necrotic cells at 30 uM after 24 hrs using annexin V-FITC/propidium iodide staining by flow cytometry; format: functional
Procedure, shortened: (§1)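 B16-F10 cells grown in DMEM with 4 mM L-glutamine, 1 mM pyruvate, 4.5 g/L glucose and 10% FBS. 300,000 cells/well were plated, then treated in DMSO after 24 h. Vehicle and medium-alone controls were included. Cells were detached with EDTA-trypsin, PBS-washed and set at 1 × 10^6 cells/mL in binding buffer. Annexin V-FITC/PI staining ran 15 min at room temperature in the dark, followed by flow cytometry within 1 h.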

B16-F10 [2] = test: Induction of apoptosis in mouse B16F10 cells assessed as early/late apoptotic cells at 30 uM after 24 hrs using annexin V-FITC/propidium iodide staining by flow cytometry; format: functional; procedure, shortened: as §1
B16-F10 [3] = test: Induction of apoptosis in mouse B16F10 cells assessed as total apoptosis at 20 uM after 24 hrs using annexin V-FITC/propidium iodide staining by flow cytometry; format: functional
Procedure, shortened: (§2)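 B16-F10 cells in DMEM/10% FBS were plated at 300,000 cells/well, then treated 24 h later, in duplicate, in DMSO at […] for 24 or 48 h. Vehicle and medium controls were included. Annexin V-FITC/PI staining ran 15 min at room temperature in the dark. Total apoptosis (early + late) was read by flow cytometry as mean ± SD from two independent experiments.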

B16-F10 [4] = test: Induction of apoptosis in mouse B16F10 cells assessed as total apoptosis at 20 uM after 48 hrs using annexin V-FITC/propidium iodide staining by flow cytometry; format: functional, cell-based; procedure, shortened: as §2
B16-F10 [5] = test: Induction of apoptosis in mouse B16F10 cells assessed as total apoptosis at 1 uM after 24 hrs using annexin V-FITC/propidium iodide staining by flow cytometry; format: functional
Procedure, shortened: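 B16-F10 cells grown in DMEM with 4 mM L-glutamine, 1.5 g/L bicarbonate, 1 mM pyruvate, 4.5 g/L glucose, 10% FBS. Seeded at 300,000 cells/well in 6-well dishes, treated 24 h later with compound in DMSO. Vehicle and medium-only controls. Detached with EDTA-trypsin, PBS-washed, stained with annexin V-FITC and PI 15 min at room temperature in dark. Total apoptosis = early + late. Mean ± SD, two independent experiments.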

B16-F10 [6] = test: Induction of apoptosis in mouse B16F10 cells at 30 uM after 24 hrs using annexin V-FITC/propidium iodide staining by flow cytometry; format: functional; procedure, shortened: as §1

Row | Compound | Activity (B16-F10 [1]) [%] | other results
1 | CC1(C)CC[C@]2(C(=O)OCc3ccccc3)CC[C@]3(C)C(=CC[C@@H]4[C@@]5(C)CC(=O)[C@H](O)C(C)(C)[C@@H]5CC[C@]43C)[C@@H]2C1 | <10 | Activity (B16-F10 [2]): 80%; Activity (B16-F10 [3]): > 70%; Activity (B16-F10 [4]): Active
2 | CC1(C)CC[C@]2(C(=O)[O-])CC[C@]3(C)C(=CC[C@@H]4[C@@]5(C)C[C@@H](O)[C@H](O)C(C)(C)[C@@H]5CC[C@]43C)[C@@H]2C1.[Na+] [SODIUM MASLINATE] | <10 | Activity (B16-F10 [2]): 80%; Activity (B16-F10 [3]): 70%; Activity (B16-F10 [5]): 56.67%
3 | CC(=O)O[C@H]1CC[C@]2(C)[C@H]3C[C@H](O)[C@]45OC(=O)[C@@]6(CCC(C)(C)C[C@H]64)CC[C@@]5(C)[C@]3(C)CC[C@H]2C1(C)C | <10 | 
4 | CC1(C)CC[C@]2(C(=O)O)CC[C@]3(C)C(=CC[C@@H]4[C@@]5(C)C[C@H](O)[C@H](O)C(C)(C)[C@@H]5CC[C@]43C)[C@@H]2C1 [AUGUSTIC ACID] | <10 | 
5 | CC1(C)CC[C@]2(C(=O)O)CC[C@]3(C)C(=CC[C@@H]4[C@@]5(C)C=C(O)C(=O)C(C)(C)[C@@H]5CC[C@]43C)[C@@H]2C1 | <10 | Activity (B16-F10 [2]): 80%; Activity (B16-F10 [4]): Active
6 | COC(=O)[C@]12CCC(C)(C)C[C@H]1[C@]1(/C=C\[C@@]34O[C@]3(C)CC[C@H]3C(C)(C)[C@@H](O)CC[C@@]34C)O[C@@]1(C)CC2 | <10 | Activity (B16-F10 [6]): 30%
7 | CC(=O)O[C@H]1CC[C@]2(C)[C@H]3C=C[C@]45OC(=O)[C@@]6(CCC(C)(C)C[C@H]64)CC[C@@]5(C)[C@]3(C)CC[C@H]2C1(C)C | <10 | 
8 | COC(=O)[C@]12CCC(C)(C)C[C@H]1C1=CC[C@@H]3[C@@]4(C)C[C@@H](O)C(=O)[C@](C)(CO)[C@@H]4CC[C@@]3(C)[C@]1(C)CC2 | <10 | Activity (B16-F10 [6]): 30%
9 | C=C1CC[C@H]2C(C)(C)[C@@H](OC(C)=O)CC[C@]2(C)/C1=C/CC1=C(C)CCC2(C(=O)OC)CCC(C)(C)C[C@@H]12 (single isomer, unassigned) | <10 | 
10 | CC1(C)CC[C@]2(CO)CC[C@]3(C)C(=CC[C@@H]4[C@@]5(C)C[C@H](O)[C@H](O)C(C)(C)[C@@H]5CC[C@]43C)[C@@H]2C1 | <10 | 
11 | CC1(C)CC[C@]2(C(=O)O)CC[C@]3(C)C(=CC[C@@H]4[C@@]5(C)CC[C@H](O)C(C)(C)[C@@H]5CC[C@]43C)[C@@H]2C1 [OLEANOLIC_ACID] | <10 | 
12 | COC(=O)[C@]12CCC(C)(C)C[C@H]1C1=CC[C@@H]3[C@@]4(C)C[C@@H](OC(C)=O)C(=O)C(C)(C)[C@@H]4CC[C@@]3(C)[C@]1(C)CC2 | <10 | 
13 | Cc1ccc(S(=O)(=O)OC[C@]23CCC(C)(C)C[C@H]2C2=CC[C@@H]4[C@@]5(C)C[C@H]6OC(C)(C)O[C@@H]6C(C)(C)[C@@H]5CC[C@@]4(C)[C@]2(C)CC3)cc1 | <10 | 
14 | CC(=O)O[C@@H]1C[C@]2(C)[C@H]3CC=C4[C@@H]5CC(C)(C)CC[C@]5(C(=O)O)CC[C@@]4(C)[C@]3(C)CC[C@H]2C(C)(C)[C@H]1OC(C)=O | <10 | 
15 | CC(=O)O[C@H]1CC[C@]2(C)[C@H]3C[C@H](OC(C)=O)[C@]45OC(=O)[C@@]6(CCC(C)(C)C[C@H]64)CC[C@@]5(C)[C@]3(C)CC[C@H]2C1(C)C | <10 | Activity (B16-F10 [6]): 30%
16 | CC1(C)CC[C@]2(CN)CC[C@]3(C)C(=CC[C@@H]4[C@@]5(C)C[C@@H](O)[C@H](O)C(C)(C)[C@@H]5CC[C@]43C)[C@@H]2C1 | <10 | 
17 | C=C1C[C@]2(C)[C@H]3CC=C4[C@@H]5CC(C)(C)CC[C@]5(C(=O)OC)CC[C@@]4(C)[C@]3(C)CC[C@H]2C(C)(C)[C@H]1OC(C)=O | <10 | 
18 | CC1(C)CC[C@]2(CN=[N+]=[N-])CC[C@]3(C)C(=CC[C@@H]4[C@@]5(C)C[C@@H](O)[C@H](O)C(C)(C)[C@@H]5CC[C@]43C)[C@@H]2C1 | <10 | 
19 | CC1(C)CC[C@]2(C(=O)OCc3ccccc3)CC[C@]3(C)C(=CC[C@@H]4[C@@]5(C)C[C@H](O)[C@H](O)C(C)(C)[C@@H]5CC[C@]43C)[C@@H]2C1 [BENZYL AUGUSTATE] | <10 | Activity (B16-F10 [2]): 80%; Activity (B16-F10 [4]): Active

Row | Compound | Activity (B16-F10 [1]) [%] | other results
20 | CC1(C)CC[C@]2(C(=O)OCc3ccccc3)CC[C@]3(C)C(=CC[C@@H]4[C@@]5(C)C=C(O)C(=O)C(C)(C)[C@@H]5CC[C@]43C)[C@@H]2C1 | <10 | Activity (B16-F10 [2]): 80%; Activity (B16-F10 [4]): Active
21 | CC(=O)O[C@H]1CC[C@]2(C)C3=CC(=O)[C@]45OC(=O)[C@@]6(CCC(C)(C)C[C@H]64)CC[C@@]5(C)[C@]3(C)CC[C@H]2C1(C)C | <10 | 
22 | CC1(C)CC[C@]2(CO)CC[C@]3(C)[C@](O)([C@H](O)C=C4[C@@]5(C)CC[C@H](O)C(C)(C)[C@@H]5CC[C@]43C)[C@@H]2C1 | <10 | 
23 | CC1(C)CC[C@]2(C(=O)O)CC[C@]3(C)C(=CC[C@@H]4[C@@]5(C)C[C@@H](O)[C@H](O)C(C)(C)[C@@H]5CC[C@]43C)[C@@H]2C1 |  | Activity (B16-F10 [4]): Active
24 | CC1(C)CC[C@]2(C(=O)O)CC[C@]3(C)C(=CC[C@@H]4[C@@]5(C)CC(=O)[C@H](O)C(C)(C)[C@@H]5CC[C@]43C)[C@@H]2C1 | <10 | Activity (B16-F10 [2]): 80%; Activity (B16-F10 [4]): Active
25 | CC(=O)O[C@@H]1C[C@]2(C)[C@H]3CC=C4[C@@H]5CC(C)(C)CC[C@]5(C(N)=O)CC[C@@]4(C)[C@]3(C)CC[C@H]2C(C)(C)[C@H]1OC(C)=O | <10 | 
26 | C=C1CC[C@H]2C(C)(C)CCC[C@]2(C)/C1=C/CC1=C(C)CCC2(C(=O)OC)CCC(C)(C)C[C@@H]12 (single isomer, unassigned) | <10 | 
27 | COC(=O)[C@]12CCC(C)(C)C[C@H]1[C@@](O)(/C=C\[C@@]13O[C@]1(C)CC[C@H]1C(C)(C)CCC[C@@]13C)[C@](C)(O)CC2 | <10 | 
28 | CC1(C)CC[C@]2(CO)CC[C@]3(C)C(=CC[C@@H]4[C@@]5(C)C[C@@H](O)[C@H](O)C(C)(C)[C@@H]5CC[C@]43C)[C@@H]2C1 | <10 | 
29 | COC(=O)C12CCC(C)=C(/C=C\C3=C(C)CC[C@H]4C(C)(C)[C@@H](OC(C)=O)CC[C@]34C)[C@@H]1CC(C)(C)CC2 (single isomer, unassigned) | <10 | 
30 | COC(=O)[C@]12CCC(C)(C)C[C@H]1C1=CC[C@@H]3[C@@]4(C)C[C@@H](C=O)C(C)(C)[C@@H]4CC[C@@]3(C)[C@]1(C)CC2 | <10 | 
31 | CC1(C)CC[C@]2(CO)CC[C@]3(C)C(=CC[C@@H]4[C@@]5(C)C[C@H]6OC(C)(C)O[C@@H]6C(C)(C)[C@@H]5CC[C@]43C)[C@@H]2C1 | <10 | 
32 | CC1(C)CC[C@]2(C(=O)O)CC[C@]3(C)C(=CC[C@@H]4[C@@]5(C)C[C@@H](O)[C@H](O)C(C)(C)[C@@H]5CC[C@]43C)[C@@H]2C1 [MASLINIC ACID] | <10 | 
33 | COC(=O)C12CCC(C)=C(/C=C\C3=C(C)CC[C@H]4C(C)(C)[C@@H](O)CC[C@]34C)[C@@H]1CC(C)(C)CC2 (single isomer, unassigned) | <10 | 
34 | COC(=O)[C@]12CCC(C)(C)C[C@H]1[C@@](O)(/C=C\[C@@]13O[C@]1(C)CC[C@H]1C(C)(C)[C@@H](O)CC[C@@]13C)[C@](C)(O)CC2 | <10 | Activity (B16-F10 [6]): 30%
35 | COC(=O)[C@]12CCC(C)(C)C[C@H]1C1=CC[C@@H]3[C@@]4(C)C[C@H](OC(C)=O)[C@@H](O)C(C)(C)[C@@H]4CC[C@@]3(C)[C@]1(C)CC2 | <10 | 
36 | CC1(C)CC[C@]2(C(N)=O)CC[C@]3(C)C(=CC[C@@H]4[C@@]5(C)C[C@@H](O)[C@H](O)C(C)(C)[C@@H]5CC[C@]43C)[C@@H]2C1 | <10 | Activity (B16-F10 [2]): 80%; Activity (B16-F10 [3]): 70%; Activity (B16-F10 [4]): Active
37 | C=C1C2CC3[C@@]4(C)CC[C@H](OC(C)=O)C(C)(C)C4CC[C@@]3(C)C2=CC[C@@]2(C(=O)OC)CCC(C)(C)CC12 (some centres undefined) | <10 | 
38 | COC(=O)[C@]12CCC(C)(C)C[C@H]1C1=CC[C@@H]3[C@@]4(C)C=CC(=O)C(C)(C)[C@@H]4CC[C@@]3(C)[C@]1(C)CC2 | <10 | 
